One block for each compound: values may come before it.
Experiments:
[1] = Oral bioavailability in dog at 1 mg/kg; type: ADME, organism-based, Canis lupus familiaris; conditions: in vivo
[2] = Oral bioavailability in rat at 1 mg/kg; type: ADME, organism-based; conditions: in vivo
How it was run: (§1)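 Rats (n = 3) given 0.5 mg/kg intravenously and 1.0 mg/kg orally; values reported as mean ± spread over 3 animals.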

[3] = Volume of distribution at steady state in dog at 0.2 mg/kg, iv and 1 mg/kg, po; type: ADME, organism-based, Canis lupus familiaris; conditions: in vivo, read-out: Vdss
[4] = Half life in rat at 0.5 mg/kg, iv and 1 mg/kg, po; type: ADME, organism-based; conditions: in vivo; how it was run: as §1
[5] = Clearance in rat at 0.5 mg/kg, iv and 1 mg/kg, po; type: ADME, organism-based; conditions: in vivo; how it was run: as §1
[6] = Half life in dog at 0.2 mg/kg, iv and 1 mg/kg, po; type: ADME, organism-based, Canis lupus familiaris; conditions: in vivo
[7] = Clearance in dog at 0.2 mg/kg, iv and 1 mg/kg, po; type: ADME, organism-based, Canis lupus familiaris; conditions: in vivo
[8] = Volume of distribution at steady state in rat at 0.5 mg/kg, iv and 1 mg/kg, po; type: ADME, organism-based; conditions: in vivo, read-out: Vdss; how it was run: as §1
[9] = Half life in dog at 0.2 mg/kg, iv; type: ADME, organism-based, Canis lupus familiaris; design: dose 0.2 mg/kg, route intravenous; conditions: in vivo
[10] = Volume of distribution at steady state in dog at 0.2 mg/kg, iv; type: ADME, organism-based, Canis lupus familiaris; design: dose 0.2 mg/kg, route intravenous; conditions: in vivo, read-out: Vdss
[11] = Clearance in dog at 0.2 mg/kg, iv; type: ADME, organism-based, Canis lupus familiaris; design: dose 0.2 mg/kg, route intravenous; conditions: in vivo

bioavailability [1]: 3.5%
bioavailability [2]: < 1%
SMILES: CCOc1cc([C@@H](Nc2ccc3c(N)nccc3c2)C(=O)NS(=O)(=O)c2ccccc2)ccc1OC(C)C

bioavailability [1]: 45%
Vd [3]: 4.2 L/kg
half-life [4]: 294 min
bioavailability [2]: 7.9%
clearance [5]: 26 mL/min/kg
half-life [6]: 132 min
clearance [7]: 41 mL/min/kg
Vd [8]: 5.6 L/kg
SMILES: CCOc1ccc(F)c([C@@H](Nc2ccc3c(N)nccc3c2)C(=O)N2CCC[C@@H]2c2cc(NC(=O)OC)ccc2S(=O)(=O)C(C)C)c1

half-life [9]: 66 min
Vd [10]: 0.65 L/kg
clearance [11]: 14 mL/min/kg
SMILES: CCS(=O)(=O)c1ccccc1[C@H]1[C@@H](C(=O)O)CCN1C(=O)[C@H](Nc1ccc2c(N)nccc2c1)c1ccc(F)c(OC)c1

bioavailability [1]: 45%
bioavailability [2]: 31%
SMILES: CCOc1cc([C@@H](Nc2ccc3c(N)nccc3c2)C(=O)NCc2ccccc2)ccc1OC(C)C

— ChEMBL document CHEMBL3112528 (ACS Med Chem Lett, 2014)
